The text below walks through data of ChEMBL document CHEMBL3745714, “Fragment-based drug discovery of potent and selective MKK3/6 inhibitors” (Bioorg Med Chem Lett, 2016).

For experiment [1], the target named is T1, Dual specificity mitogen-activated protein kinase kinase 3 (Homo sapiens, UniProt P46734).
T1 sequence (P46734 whole entry): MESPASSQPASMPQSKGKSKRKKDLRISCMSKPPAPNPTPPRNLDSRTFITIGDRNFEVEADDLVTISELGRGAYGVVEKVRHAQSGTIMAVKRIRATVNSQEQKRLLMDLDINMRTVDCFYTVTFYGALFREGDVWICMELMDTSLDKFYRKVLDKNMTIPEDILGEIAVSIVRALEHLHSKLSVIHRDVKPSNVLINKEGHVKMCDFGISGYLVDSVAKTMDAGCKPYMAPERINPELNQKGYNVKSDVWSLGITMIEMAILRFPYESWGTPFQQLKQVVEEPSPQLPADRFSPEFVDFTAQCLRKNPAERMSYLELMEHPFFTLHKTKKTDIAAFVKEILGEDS
As to the kind of experiment: Inhibition of MKK3 (unknown origin) using [gamma-33P]-ATP after 20 mins by radiometric assay.

For experiment [2], the target named is T2, Dual specificity mitogen-activated protein kinase kinase 6 (Homo sapiens, UniProt P52564).
T2 sequence (P52564 whole entry): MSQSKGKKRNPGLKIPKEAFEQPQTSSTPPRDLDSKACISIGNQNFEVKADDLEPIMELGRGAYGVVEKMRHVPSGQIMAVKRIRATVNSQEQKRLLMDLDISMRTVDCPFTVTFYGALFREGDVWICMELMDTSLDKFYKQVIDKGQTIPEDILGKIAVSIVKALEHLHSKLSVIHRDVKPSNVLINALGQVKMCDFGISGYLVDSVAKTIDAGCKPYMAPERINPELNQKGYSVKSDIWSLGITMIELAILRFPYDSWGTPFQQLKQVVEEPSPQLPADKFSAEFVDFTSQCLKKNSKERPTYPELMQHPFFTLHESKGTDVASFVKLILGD
Kind of experiment: Inhibition of MKK6 (unknown origin) using [gamma-33P]-ATP after 20 mins by radiometric assay.

The target in experiment [3] is T1, Dual specificity mitogen-activated protein kinase kinase 3. As to the kind of experiment: Binding affinity to MKK3 (unknown origin) by surface plasmon resonance assay. A general note: SPR reads the build-up and loss of mass on a sensor chip optically.
The species named for experiment [4] is Homo sapiens. Kind of experiment: Selectivity ratio of IC50 for MKK3 (unknown origin) to IC50 for ASK1 (unknown origin).
For experiment [5], the target named is Mitogen-activated protein kinase 14 (Homo sapiens, UniProt Q16539). Kind of experiment: Inhibition of p38alpha phosphorylation in human TNFalpha-stimulated U937 cells treated 1 hr before by ELISA. Format: cell-based, U-937. A digest of the protocol:
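U937 human leukemic monocytes were pre-treated with compound across a dose range for one hour, then stimulated with TNFα. Phospho-p38α was quantified by ELISA, and IC50 was taken from the dose-response.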
A general note: In an ELISA, binding on a coated surface is turned into a signal by an enzyme label.

The species entered for experiment [6] is Homo sapiens. As to the kind of experiment: Selectivity ratio of IC50 for MKK3 (unknown origin) to IC50 for JNK1 (unknown origin).
The species named for experiment [7] is Homo sapiens. Kind of experiment: Selectivity ratio of IC50 for MKK3 (unknown origin) to IC50 for ERK2 (unknown origin).
The species named for experiment [8] is Homo sapiens. As to the kind of experiment: Selectivity ratio of IC50 for MKK3 (unknown origin) to IC50 for MEK2 (unknown origin).
For experiment [9], the species on record is Homo sapiens. As to the kind of experiment: Selectivity ratio of IC50 for MKK3 (unknown origin) to IC50 for p38alpha (unknown origin).
The species named for experiment [10] is Homo sapiens. As to the kind of experiment: Selectivity ratio of IC50 for MKK3 (unknown origin) to IC50 for MEK1 (unknown origin).
The species named for experiment [11] is Homo sapiens. As to the kind of experiment: Selectivity ratio of IC50 for MKK3 (unknown origin) to IC50 for TAK1 (unknown origin).
The species named for experiment [12] is Homo sapiens. Kind of experiment: Selectivity ratio of IC50 for MKK3 (unknown origin) to IC50 for JNK2 (unknown origin).
The species named for experiment [13] is Homo sapiens. Kind of experiment: Selectivity ratio of IC50 for MKK3 (unknown origin) to IC50 for MKK6 (unknown origin).
For experiment [14], the species on record is Homo sapiens. Kind of experiment: Selectivity ratio of IC50 for MKK3 (unknown origin) to IC50 for p38gamma (unknown origin).
For experiment [15], the species on record is Homo sapiens. As to the kind of experiment: Selectivity ratio of IC50 for MKK3 (unknown origin) to IC50 for ERK1 (unknown origin).
The species named for experiment [16] is Homo sapiens. Kind of experiment: Selectivity ratio of IC50 for MKK3 (unknown origin) to IC50 for MLK3 (unknown origin).

Sequence of Mitogen-activated protein kinase 14 (Q16539 whole entry): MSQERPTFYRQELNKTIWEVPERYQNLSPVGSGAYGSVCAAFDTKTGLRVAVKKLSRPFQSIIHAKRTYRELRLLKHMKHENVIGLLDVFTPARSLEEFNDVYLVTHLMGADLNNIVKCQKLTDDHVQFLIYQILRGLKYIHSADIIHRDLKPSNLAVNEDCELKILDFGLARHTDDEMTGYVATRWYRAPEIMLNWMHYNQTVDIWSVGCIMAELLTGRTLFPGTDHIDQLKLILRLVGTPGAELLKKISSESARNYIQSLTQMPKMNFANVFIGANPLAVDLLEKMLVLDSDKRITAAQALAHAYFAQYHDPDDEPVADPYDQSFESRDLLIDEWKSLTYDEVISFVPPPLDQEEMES

As to `NC(=O)c1nnc2ccccc2c1N`, the IC50 (usually the point on the concentration scale where inhibition reaches its midpoint) in experiment [1] worked out at 37000 nM; in [2], 16000 nM. Further, binding in experiment [3] was put at a Kd of 2000 nM.

In the case of `NC(=O)c1nc(-c2ccns2)c2ccccn12`, the Ratio IC50 was more than 100 in the experiment filed under Homo sapiens [4]; more than 100 in the experiment filed under Homo sapiens [6]; more than 100 in the experiment filed under Homo sapiens [7]; more than 100 in the experiment listed under Homo sapiens [8]; more than 100 in the experiment filed under Homo sapiens [9]; 86 in the experiment listed under Homo sapiens [10]. Further, the Ratio IC50 in the experiment filed under Homo sapiens [11] was 23; in the experiment filed under Homo sapiens [12] it was more than 100; in the experiment filed under Homo sapiens [13] it was 12; in the experiment listed under Homo sapiens [14], more than 100; in the experiment filed under Homo sapiens [15], more than 100; in the experiment filed under Homo sapiens [16], more than 100. Moreover, the IC50 amounted to 730 nM in experiment [5] and 4 nM in [1].

Regarding `CNc1ccc(-c2ccncc2)nc1C(N)=O`, the Ratio IC50 in the experiment listed under Homo sapiens [4], in the experiment listed under Homo sapiens [6], in the experiment filed under Homo sapiens [7], in the experiment filed under Homo sapiens [8], in the experiment listed under Homo sapiens [9] and in the experiment filed under Homo sapiens [10] was more than 100 throughout. Besides, the Ratio IC50 is more than 100 in the experiment filed under Homo sapiens [11]; more than 100 in the experiment filed under Homo sapiens [12]; less than 9 in the experiment filed under Homo sapiens [13]; more than 100 in the experiment listed under Homo sapiens [14]; more than 100 in the experiment listed under Homo sapiens [15]; more than 100 in the experiment listed under Homo sapiens [16]. The IC50 in experiment [5] was found to be 2700 nM; in experiment [1], 4 nM.

Regarding `NC(=O)c1nc(-c2ccncc2)c2ccccn12`, half-maximal inhibition in [1] (IC50) required 150 nM.

In the case of `NC(=O)c1nc(-c2ccccc2)ccc1N`, the IC50 in [1] was 4200 nM.

Consider `NC(=O)c1nc(-c2ccncc2)ccc1N`, for which half-maximal inhibition in [1] (IC50) required 30 nM.
